Assays:
[1] = target: T1, Estrogen receptor (Homo sapiens) (UniProt P03372); assay: Affinity for estrogen receptor alpha (ER-alpha) relative to estradiol
T1 sequence (whole entry): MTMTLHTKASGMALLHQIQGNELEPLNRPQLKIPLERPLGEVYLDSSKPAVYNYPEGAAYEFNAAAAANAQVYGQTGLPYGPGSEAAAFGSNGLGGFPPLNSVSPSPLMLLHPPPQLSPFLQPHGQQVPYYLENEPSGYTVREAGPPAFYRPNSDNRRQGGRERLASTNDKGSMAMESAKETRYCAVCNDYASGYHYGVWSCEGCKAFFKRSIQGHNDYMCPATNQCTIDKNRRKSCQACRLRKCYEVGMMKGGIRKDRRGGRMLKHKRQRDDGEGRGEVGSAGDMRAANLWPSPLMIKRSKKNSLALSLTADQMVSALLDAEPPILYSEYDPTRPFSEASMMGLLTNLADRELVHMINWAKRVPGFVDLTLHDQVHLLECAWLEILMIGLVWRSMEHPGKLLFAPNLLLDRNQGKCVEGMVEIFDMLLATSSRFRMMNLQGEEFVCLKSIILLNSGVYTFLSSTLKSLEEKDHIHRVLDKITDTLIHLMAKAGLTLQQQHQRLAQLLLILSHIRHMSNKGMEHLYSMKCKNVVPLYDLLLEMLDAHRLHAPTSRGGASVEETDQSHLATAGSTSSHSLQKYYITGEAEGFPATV
Outline: (§1)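 Competitive radiometric binding assay against ER alpha or ER beta. Values are reported as relative binding affinity (RBA), expressed as a percentage of the affinity of estradiol.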

[2] = target: Estrogen receptor beta (Homo sapiens) (UniProt Q92731); assay: Affinity for estrogen receptor beta (ER-beta) relative to estradiol; outline: as §1
Sequence of Estrogen receptor beta (Homo sapiens) (Q92731 whole entry): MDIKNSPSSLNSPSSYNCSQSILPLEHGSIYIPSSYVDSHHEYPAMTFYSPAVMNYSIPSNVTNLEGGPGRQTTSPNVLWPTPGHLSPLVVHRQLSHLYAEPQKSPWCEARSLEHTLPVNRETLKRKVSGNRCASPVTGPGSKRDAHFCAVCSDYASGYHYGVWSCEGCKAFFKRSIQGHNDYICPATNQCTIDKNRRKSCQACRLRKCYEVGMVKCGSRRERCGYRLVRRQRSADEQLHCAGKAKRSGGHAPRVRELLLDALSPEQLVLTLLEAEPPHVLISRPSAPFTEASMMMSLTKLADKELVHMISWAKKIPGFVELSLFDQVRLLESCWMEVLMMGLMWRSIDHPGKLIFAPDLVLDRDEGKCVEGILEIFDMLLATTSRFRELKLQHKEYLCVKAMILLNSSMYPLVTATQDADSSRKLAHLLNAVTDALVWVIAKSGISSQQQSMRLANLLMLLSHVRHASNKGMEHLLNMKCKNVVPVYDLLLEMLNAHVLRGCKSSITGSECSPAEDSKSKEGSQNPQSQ

[3] = target: Estrogen receptor (Homo sapiens) (UniProt Q92731+P03372); assay: Relative affinity for alpha and beta estrogen receptors; format: protein assay
Sequence of Estrogen receptor (Homo sapiens) (UniProt Q92731+P03372) (Q92731 whole entry, looked up, one chain of several): as the sequence (Q92731 whole entry) above

[4] = target: T1, Estrogen receptor (Homo sapiens); assay: Binding affinity for Estrogen receptor alpha relative to estradiol; outline: as §1
[5] = target: Estrogen receptor beta (Homo sapiens) (UniProt Q92731); assay: Binding affinity for Estrogen receptor beta relative to estradiol; outline: as §1

Row | Structure (SMILES) | relative binding affinity (RBA) [1] | relative binding affinity (RBA) [2] | Ratio [3] | relative binding affinity (RBA) [4] | relative binding affinity (RBA) [5]
1 | Oc1ccc2c(c1)CN1CN2Cc2cc(O)ccc21 | < 0.005 | < 0.005 | – | – | –
2 | Oc1ccc(C2C3CCCC2CCC3)cc1 (stereo not drawn) | 0.13 | 1.33 | 10 | – | –
3 | CC1(c2ccc(O)cc2)C2CCCC1CCC2 (stereo not drawn) | 0.32 | 8.9 | 28 | – | –
4 | O=C1c2cc(O)ccc2C2CC1c1ccc(O)cc1C2=O | 0.006 | 0.021 | 3.5 | – | –
5 | CC(=O)Oc1ccc(C(=C2CCCCC2)c2ccc(OC(C)=O)cc2)cc1 | – | – | – | 68 | 334
6 | C[C@@H]1c2cc(O)ccc2C2CC1c1ccc(O)cc1[C@H]2C | 0.004 | 0.011 | 2.7 | – | –
7 | Oc1ccc(C2(c3ccc(O)cc3)C3CCCC2CCC3)cc1 | 0.31 | 0.25 | 0.8 | – | –
8 | Oc1ccc2c(c1)C1Cc3ccc(O)cc3C(C2)C1 | 0.033 | 0.072 | 2 | – | –
9 | Oc1ccc2c(c1)CC1CC2Cc2cc(O)ccc21 | 0.22 | 0.77 | 3.5 | – | –
10 | Oc1ccc(C2=CCC3CCCC2C3)cc1 (stereo not drawn) | 0.39 | 1.81 | 4.6 | – | –
11 | C[C@@H]1c2ccc(O)cc2C2CC1c1cc(O)ccc1[C@H]2C | 0.007 | 0.025 | 3.6 | – | –
12 | Oc1ccc(C(=C2C3CCCC2CCC3)c2ccc(O)cc2)cc1 | 513 | 301 | 0.59 | – | –
13 | O=C1c2ccc(O)cc2C2CC1c1cc(O)ccc1C2=O | 0.005 | 0.022 | 4.4 | – | –
14 | CC(=C1C2CCCC1CCC2)c1ccc(O)cc1 | 1.71 | 4.58 | 2.7 | – | –
15 | Oc1ccc(C2CCC3CC2CCC3c2ccc(O)cc2)cc1 (stereo not drawn) | 0.44 | 2.9 | 6.6 | – | –

— ChEMBL document CHEMBL1144864, “Exploration of the bicyclo[3.3.1]nonane system as a template for the development of new ligands for the estrogen receptor” (Bioorg Med Chem Lett, 2003)
